Screening results: PubChem BioAssay, several laboratories
Compounds with a hit are over-represented: about 1.3% of the library has one in this group of screens.
proCasp3 act = procaspase-3 (human) activation; P42574; recombinant procaspase-3 D3A, Ac-DEVD-pNA absorbance 405 nm; activation, % at 8.5 µM; actives 0.11% (n = 330,000); AID 463141;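 active = activation above the mean of all tested compounds plus 3 SD, cut at about 21% in these data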;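 also: 0% = DMSO alone and 100% = DMSO wells spiked with extra 5 µM PC-3 D3A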
Target sequence (P42574 whole entry D9A/D28A/D175A): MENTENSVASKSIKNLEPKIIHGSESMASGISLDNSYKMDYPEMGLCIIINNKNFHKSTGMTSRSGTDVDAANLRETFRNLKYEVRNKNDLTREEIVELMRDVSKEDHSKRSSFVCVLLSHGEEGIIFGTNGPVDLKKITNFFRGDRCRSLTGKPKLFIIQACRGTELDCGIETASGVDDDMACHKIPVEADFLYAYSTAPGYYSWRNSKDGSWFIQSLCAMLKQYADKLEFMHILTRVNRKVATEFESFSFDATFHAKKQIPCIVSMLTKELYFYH
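Assay system: Procaspase-3 D3A mutant, all three cleavage aspartates alanine. Buffer or medium: Zinc-free HEPES saline buffer with Triton X-100. Times: 1 h compound preincubation, 2 h substrate hydrolysis at 25 °C. Measured by: 405 nm absorbance of p-nitroaniline, reads at 0 and 120 min. Read-out basis: percent activation relative to control range. Replicates: singlicate.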
JMJD2C inh = inhibitors of human GASC-1 (JMJD2C) demethylase; Q9H3R0; GST-JMJD2C(1-420) H3K9me3 demethylation, DELFIA europium; inhibition, % at 2.35 µM; actives 0.069% (n = 330,000); AID 2099;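 active = more than half of a compound's replicate wells show inhibition beyond 50%, single wells judged on their own value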;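 also: signal counts dimethyl H3K9 product captured on neutravidin plate; 0% = median of DMSO wells and 100% = 0.3 times that DMSO median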
proCasp7 act = counter-screen: procaspase-7 (human) activation. P55210. recombinant procaspase-7, Ac-DEVD-pNA absorbance 405 nm; D23A/D198A/D206A triple mutant, cannot self-cleave; scale: DMSO 0, 5 µM enzyme 100. activation, % at 8.5 µM. actives 0.093% (n = 330,000). AID 463210;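 active = percent activation above the screen-wide mean plus 3 SD, cut at about 25% in these data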
Target sequence (P55210 whole entry D23A/D198A/D206A): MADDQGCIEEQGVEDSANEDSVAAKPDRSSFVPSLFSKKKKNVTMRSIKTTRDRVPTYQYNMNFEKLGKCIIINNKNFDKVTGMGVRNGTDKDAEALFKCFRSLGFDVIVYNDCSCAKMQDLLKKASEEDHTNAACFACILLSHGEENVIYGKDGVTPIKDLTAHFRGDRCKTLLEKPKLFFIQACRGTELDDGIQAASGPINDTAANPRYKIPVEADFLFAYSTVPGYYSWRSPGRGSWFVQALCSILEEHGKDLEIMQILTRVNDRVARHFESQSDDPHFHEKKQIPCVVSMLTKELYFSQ
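System: Uncleavable procaspase-7 mutant enzyme; Amount: 2 µM procaspase-7 mutant as dispensed; Schedule: 1 h compound preincubation, 2 h substrate cleavage, 25 °C; Measured by: 405 nm absorbance of p-nitroaniline; Evaluation: percent activation from buffer-corrected 0–120 min absorbance change; Control set: low DMSO alone, high DMSO plus 5 µM PC-7.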
Lipid droplet = modulators of hepatic lipid droplet formation; inhibition, % at 6.5 µM; AML12 mouse hepatocytes, oleate lipid droplets, BODIPY imaging; AID 1656; actives 0.4% (n = 240,000);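 active = lipid droplet intensity inhibited by at least 50%, with more than 500 cells counted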
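material = mouse AML12 hepatocyte cell line, fixed after treatment | also added = 100 µM oleic acid challenge | doses = compound at 6.5 µM only | schedule = overnight exposure | technique = Image-based BODIPY and DAPI two-channel analysis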
GRK2 inh = blocks RNA aptamer binding to human GRK2; bead flow cytometry, FAM-aptamer displacement from GRK2; actives 0.59% (n = 330,000); inhibition of aptamer binding, % at 10 µM; AID 488847;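 active = inhibition of aptamer binding above 40%, roughly 3 SD of noise, on plates passing a quality check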;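 also: median bead fluorescence of bound FAM aptamer so fluorescent compounds give negative values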
VLA-4 inh = inhibition in a human VLA-4 binding assay; P13612; VLA-4 expressing cells, ligand binding flow cytometry; inhibition, % (about 7 µM as worked out from the volumes in the protocol); actives 0.2% (n = 330,000); AID 2557; in the data active = inhibition above about 50%
Hep lipid conf = confirmation of inhibitors of hepatic lipid droplet formation. shares compounds with Lipid droplet. AML12 mouse hepatocytes, BODIPY lipid droplet imaging; droplets induced with 100 µM oleic acid. inhibition, % at 5.2 µM. actives 65% (n = 870). AID 463183;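 active = inhibition of lipid droplet metric at least 50%, with more than 300 cells in each of four replicates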;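 also: plate controls were DMSO with oleic acid for no effect and 5 µM Triacsin-C for full effect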
AML12 cytotox = toxic to AML12 mouse hepatocytes in counter-screen. shares compounds with Lipid droplet. DAPI nuclear morphology cytotoxicity imaging; hits give high values; cells fed 100 µM oleate overnight. z-score at 5 µM. actives 3% (n = 870); in the data active = z-score above about 6.3;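 also: compound exposure lasted overnight at 37 °C before fixation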
AML12 tox ATP = confirmation of cytotoxicity in AML12 mouse hepatocytes; shares compounds with Lipid droplet; AML12 mouse hepatocyte viability, ATP luminescence; cells loaded with 100 µM oleic acid; cytotoxicity, % at 50 µM; 530 tested, under 10 active;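 active = cytotoxicity above 50% in each of four replicates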;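 also: compound exposure lasted overnight at 37 °C before the ATP read; 0% = DMSO-treated cells and 100% = wells with no cells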
Active calls of the source: *; i = inactive; x = no result given.

SMILES	proCasp3 act	JMJD2C inh	proCasp7 act	Lipid droplet	GRK2 inh	VLA-4 inh	Hep lipid conf	AML12 cytotox	AML12 tox ATP
CC(C)(C)n1[nH]c2c3c(ccc2c1=O)C(=O)c1ccccc1C3=O	-2	10	-9	17	2	-18	x	x	x
O=C(Nc1nccs1)C1CCCCN1S(=O)(=O)c1ccccc1 (stereo unspecified)	3	-12	-1	23	0	2	x	x	x
CCCN1C(=O)/C(=C/c2c(N3CCNC(=O)C3CC(=O)OCC)nc3c(C)cccn3c2=O)SC1=S (stereo unspecified)	-7	-10	-15	74*	0	-205	58*	0.065	x
O=C(NCC1CCCO1)c1cc2nc(-c3ccco3)cc(C(F)(F)Cl)n2n1 (stereo unspecified)	-19	-1	-14	12	0	-3	x	x	x
O=C(C1CCCCC1)N1CCC(CO)(Cc2ccccc2Cl)CC1	-6	8	-1	-4	0	2	x	x	x
Cc1ccc(N(CC(=O)Nc2cc(C)ccc2C)S(C)(=O)=O)cc1	0	-9	5	1	1	8	x	x	x
COc1ccccc1Nc1nnc(SCC(=O)NC2CC2)s1	-5	x	12	x	0	-13	x	x	x
CCc1ccccc1NS(=O)(=O)c1cc2c(cc1C)n(C)c(=O)c(=O)n2C	8	-9	8	85*	1	4	105*	-0.21	9
CCOc1ccc(CCNC(=O)COC(=O)/C=C/c2ccc(C)o2)cc1OCC	5	-1	4	59*	22	-8	91*	-0.68	10
COc1ccc(-c2nnn(CC(=O)NC(=O)NC3CCCCC3)n2)cc1OC	-2	5	5	x	0	12	x	x	x
Cc1cc(OCC(=O)NC2CC2)c2c(C)cc(=O)oc2c1	4	-6	11	61*	1	5	-12	-0.82	x
Cc1cccc(NC(=O)CSc2nc3ccccc3nc2N2CCCC2)c1	-16	-7	-4	63*	1	22	102*	0.58	9
C=CC[C@@H](CC(=O)N(CCO)Cc1ccccc1)C(=O)NC[C@H](OC(=O)[C@@H](CC=C)Cc1ccc(F)cc1)c1ccccc1	14	-4	12	x	6	-2	x	x	x
COc1cccc(NC(=O)CSc2nc3ccccc3nc2N2CCCC2)c1	-1	3	1	58*	13	8	99*	-0.71	8
O=C(Cc1coc2ccc3ccccc3c12)NC1CCCc2ccccc21 (stereo unspecified)	1	-2	-8	52*	1	2	91*	0.16	19
CCOc1ncccc1C(=O)OC(C)C(=O)Nc1ccc(CC)cc1 (stereo unspecified)	6	23	5	53*	1	4	97*	-0.59	16
COc1ncccc1C(=O)NC1CCCc2c1cnn2-c1ccc(C)c(C)c1 (stereo unspecified)	-1	-6	-3	58*	9	-1	92*	-0.4	-1
O=S(=O)(NC1CC1)c1ccc(S(=O)(=O)N2CCN3CCCC3C2)cc1 (stereo unspecified)	-1	4	-3	x	1	9	x	x	x
COc1cc(C(=O)Nc2cc(C(F)(F)F)ccc2Cl)cc(OC)c1OC	3	i	7	x	1	0	x	x	x
COc1ccc(C(C(=O)NC(C)(C)C)N(Cc2ccco2)C(=O)CCC(=O)Nc2cc(C)on2)cc1 (stereo unspecified)	-2	9	5	52*	1	5	69*	-0.5	10
CC(C)CNS(=O)(=O)c1ccc(CCC(=O)Nc2cc(Cl)ccc2Oc2ccccc2)cc1	1	-4	18	40	2	-4	x	x	x
CCOC(=O)C1CCCN(S(=O)(=O)c2cc(C(=O)OC)n(C)c2)C1 (stereo unspecified)	2	-23	10	-13	0	27	x	x	x
COc1ccc(OC)c(NC(=O)CCCNC(=O)c2ccc(Cl)cc2)c1	-1	-33	7	58*	0	6	73*	-0.56	15
O=C(C1=C[C@H](c2csc3ccccc23)C[C@H](OCc2ccc(CO)cc2)O1)N1CCCCCCC1	-6	4	4	x	0	-5	x	x	x
Cc1cccc(C)c1NC(=O)CSc1nnc(C)n1CC1CCCO1 (stereo unspecified)	4	-1	1	2	1	2	x	x	x
SMILES	proCasp3 act	JMJD2C inh	proCasp7 act	Lipid droplet	GRK2 inh	VLA-4 inh	Hep lipid conf	AML12 cytotox	AML12 tox ATP
O=C(CNc1cc(S(=O)(=O)N2CCCC2)ccc1OCC(F)(F)F)Nc1cccc(C(F)(F)F)c1	4	2	-1	54*	0	6	-4	0.042	x
COc1cccc(C(=O)OCCN2CCCCC2)c1	3	7	8	-82	1	19	x	x	x
COc1ccc2c(c1)O[C@@H](c1cccc(C(F)(F)F)c1)[C@H](OC(=O)NCCc1ccc(OC)c(OC)c1)C2=O	1	0	-45	64*	1	18	75*	-0.35	x
CCc1cc(C(=O)N2CCc3c([nH]c4ccccc34)C2c2ccc(OC)cc2F)no1 (stereo unspecified)	-7	11	-5	69*	2	5	81*	0.77	-20
Cc1cccc(NC(=O)c2cccc(OC(=S)N3CCOCC3)c2)c1	8	-1	3	84*	3	22	104*	0.092	5
CC(=O)c1ccc(Nc2nc(=O)c3cccnc3s2)cc1	8	6	3	77*	1	10	20	-0.77	x
Cc1cccc(NC2=C(NCCO)C(=O)c3ccccc3C2=O)c1	-3	-2	-12	89*	0	4	97*	0.31	22
O=[N+]([O-])c1ccccc1-c1ccc(CN2CCN(c3ccccc3)CC2)o1	5	-2	-7	15	0	-7	x	x	x
CCN(CC)c1ccc(/C=C2\CCC(/C=C(\C#N)C(=O)Nc3ccccc3F)=C2N2CCOCC2)cc1	x	2	x	101*	x	x	96*	0.003	-10
